Active and inactive are the calls of the source. The rule behind the calls is not given here.
Tests used:
[1] = target: T1, Activin receptor type-1 (Homo sapiens) (UniProt Q04771); experiment: Inhibition of human ALK2 using casein as substrate at 10 uM in presence of 10 uM [gamma33P] ATP by kinase assay
T1 sequence (whole entry): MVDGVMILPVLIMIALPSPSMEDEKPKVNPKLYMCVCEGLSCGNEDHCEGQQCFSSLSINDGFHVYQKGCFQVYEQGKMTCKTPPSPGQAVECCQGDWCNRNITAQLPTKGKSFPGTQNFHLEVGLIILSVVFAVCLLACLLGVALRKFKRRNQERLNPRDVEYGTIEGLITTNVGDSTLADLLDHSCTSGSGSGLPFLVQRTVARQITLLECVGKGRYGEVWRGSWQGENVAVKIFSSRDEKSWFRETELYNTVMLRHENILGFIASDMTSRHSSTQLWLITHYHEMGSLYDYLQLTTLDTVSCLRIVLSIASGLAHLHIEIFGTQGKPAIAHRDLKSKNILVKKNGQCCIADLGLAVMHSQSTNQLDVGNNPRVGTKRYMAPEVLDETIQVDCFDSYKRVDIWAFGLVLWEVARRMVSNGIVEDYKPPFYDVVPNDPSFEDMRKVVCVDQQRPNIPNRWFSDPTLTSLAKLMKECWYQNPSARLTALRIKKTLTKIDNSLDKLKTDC

[2] = target: T2, Activin receptor type-1 (Homo sapiens, UniProt Q04771); experiment: Inhibition of human ALK2 using casein as substrate in presence of 10 uM [gamma33P] ATP by kinase assay
T2 sequence (Q04771 whole entry): T1 sequence (whole entry)

[3] = target: T3, Receptor-interacting serine/threonine-protein kinase 2 (Homo sapiens, UniProt O43353); experiment: Inhibition of recombinant human RIPK2 incubated for 2 hr by ADP-Glo assay
T3 sequence (O43353 whole entry): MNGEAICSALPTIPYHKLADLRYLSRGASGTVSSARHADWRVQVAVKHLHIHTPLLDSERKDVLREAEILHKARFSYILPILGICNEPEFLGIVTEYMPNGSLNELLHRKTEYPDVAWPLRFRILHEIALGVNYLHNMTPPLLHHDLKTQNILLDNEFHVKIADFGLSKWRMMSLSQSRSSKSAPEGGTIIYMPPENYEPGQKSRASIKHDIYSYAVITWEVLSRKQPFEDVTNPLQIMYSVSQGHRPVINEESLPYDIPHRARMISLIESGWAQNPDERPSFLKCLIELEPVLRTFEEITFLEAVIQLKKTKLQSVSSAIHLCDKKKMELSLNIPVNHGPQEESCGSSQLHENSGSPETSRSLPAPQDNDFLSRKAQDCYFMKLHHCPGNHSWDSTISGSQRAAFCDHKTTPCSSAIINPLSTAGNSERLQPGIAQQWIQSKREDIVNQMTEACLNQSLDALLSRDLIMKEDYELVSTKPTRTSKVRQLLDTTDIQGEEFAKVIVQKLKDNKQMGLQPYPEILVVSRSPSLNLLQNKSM
Method in brief: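 IC50 values reported as the mean of two or three determinations ± standard deviation.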

[4] = target: Nucleotide-binding oligomerization domain-containing protein 2 (Homo sapiens) (UniProt Q9HC29); experiment: Inhibition of human NOD2 expressed in HEK293 cells coexpressing NFkappaB-SEAP reporter at 10 uM measured after 7 to 9 hrs by HEKBIue reporter assay; type: cell-based; conditions: time 7-9 hrs
Nucleotide-binding oligomerization domain-containing protein 2 (Homo sapiens), sequence (Q9HC29 whole entry, the tested form may be a part): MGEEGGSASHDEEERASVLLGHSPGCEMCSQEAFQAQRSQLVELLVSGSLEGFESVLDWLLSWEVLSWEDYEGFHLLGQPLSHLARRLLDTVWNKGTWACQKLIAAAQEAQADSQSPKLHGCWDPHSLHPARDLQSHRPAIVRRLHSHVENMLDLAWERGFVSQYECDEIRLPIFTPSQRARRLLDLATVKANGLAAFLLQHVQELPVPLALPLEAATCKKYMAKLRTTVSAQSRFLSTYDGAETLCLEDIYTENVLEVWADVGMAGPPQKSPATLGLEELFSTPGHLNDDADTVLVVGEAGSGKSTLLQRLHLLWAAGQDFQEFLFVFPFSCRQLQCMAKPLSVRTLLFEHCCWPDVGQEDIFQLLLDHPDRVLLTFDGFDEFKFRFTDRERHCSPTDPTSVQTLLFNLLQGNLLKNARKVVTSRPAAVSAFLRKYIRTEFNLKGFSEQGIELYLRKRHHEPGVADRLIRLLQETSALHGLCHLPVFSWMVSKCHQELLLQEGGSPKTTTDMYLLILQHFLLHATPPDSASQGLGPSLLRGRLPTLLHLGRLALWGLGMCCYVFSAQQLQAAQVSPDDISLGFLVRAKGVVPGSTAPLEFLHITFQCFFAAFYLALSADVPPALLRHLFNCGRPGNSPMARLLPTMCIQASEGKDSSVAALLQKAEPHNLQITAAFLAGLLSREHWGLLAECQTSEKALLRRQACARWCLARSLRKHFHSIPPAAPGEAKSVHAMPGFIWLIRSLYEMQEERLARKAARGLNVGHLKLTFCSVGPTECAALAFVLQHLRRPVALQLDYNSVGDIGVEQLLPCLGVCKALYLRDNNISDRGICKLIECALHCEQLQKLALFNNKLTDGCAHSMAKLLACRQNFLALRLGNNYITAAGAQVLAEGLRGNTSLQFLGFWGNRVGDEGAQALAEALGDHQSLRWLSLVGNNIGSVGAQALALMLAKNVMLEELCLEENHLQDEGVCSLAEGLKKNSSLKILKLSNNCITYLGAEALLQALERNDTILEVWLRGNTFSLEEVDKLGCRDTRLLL

[5] = target: T3, Receptor-interacting serine/threonine-protein kinase 2; experiment: Inhibition of recombinant human RIPK2 at 10 uM incubated for 2 hr by ADP-Glo assay
[6] = Permeability of the compound by PAMPA; type: ADME
[7] = Stability in mouse liver microsomes assessed as intrinsic clearance; type: ADME, Microsome
[8] = Stability in mouse liver microsomes assessed as half life; type: ADME, Microsome
[9] = Clearance in C57BL/6 mouse at 10 mg/kg, ip by LC-MS/MS analysis; type: ADME, organism-based; conditions: in vivo
Method in brief: (§1)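 Single 10 mg/kg intraperitoneal dose formulated in 6% Captisol in water, given to 8-week-old female C57BL/6 mice, n = 5 mice per group; plasma concentrations followed over time to derive PK parameters.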

[10] = Aqueous solubility of compound in PBS buffer at pH 7.4; type: physicochemical
Method in brief: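 Solubility measured in PBS buffer at pH 7.4.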

[11] = AUC in C57BL/6 mouse at 10 mg/kg, ip by LC-MS/MS analysis; type: ADME, organism-based; parameters: dose 10 mg/kg; conditions: in vivo; method in brief: as §1

Row | Structure (SMILES) | inhibition [1] | IC50 [2] [nM] | IC50 [3] [nM] | other results
1 | CCCS(=O)(=O)Nc1cc(-c2cc(-c3ccc(N4CCNCC4)cc3)cnc2C)cc(F)c1OC | inactive |  |  | 
2 | CCOc1cc(NS(=O)(=O)C(C)C)cc(-c2cc(-c3ccc(N4CCNCC4)cc3)cnc2N)c1 |  | 299 | 21 | 
3 | CCCS(=O)(=O)Nc1cc(-c2cc(-c3ccc(N4CCNCC4)cc3)cnc2N)ccc1O |  | 387 |  | 
4 | CCCS(=O)(=O)Nc1cc(-c2cc(-c3ccc(N4CCNCC4)cc3)cnc2N)cc(C)c1OC |  | 395 | 41 | 
5 | CC(C)Oc1cc(NS(=O)(=O)C(C)C)cc(-c2cc(-c3ccc(N4CCNCC4)cc3)cnc2N)c1 | inactive |  | 18 | 
6 | CCCS(=O)(=O)Nc1cc(-c2cc(-c3ccc(N4CCNCC4)cc3)cnc2N)ccc1C |  | 2120 | 102 | 
7 | CCCS(=O)(=O)Nc1cc(-c2cc(-c3ccc(N4CCNCC4)cc3)cnc2N)cc2c1OCCO2 | inactive |  | 520 | 
8 | CCCS(=O)(=O)Nc1cc(-c2cncc(-c3ccc(N4CCNCC4)cc3)c2)cc(F)c1OC |  |  | 27 | 
9 | COc1cc(-c2cc(-c3ccc(N4CCNCC4)cc3)cnc2C)cc(OC)c1OC |  |  | 100 | inhibition [4]: inactive
10 | CCCS(=O)(=O)Nc1cc(-c2cc(-c3cccc(N4CCNCC4)c3)cnc2N)cc(F)c1OC |  | 522 | 11 | 
11 | CCCS(=O)(=O)Nc1cc(OC)cc(-c2cc(-c3ccc(N4CCNCC4)cc3)cnc2N)c1 |  | 9 | 14 | 
12 | CCCS(=O)(=O)Nc1ccc(-c2cc(-c3ccc(N4CCNCC4)cc3)cnc2C)cc1OC | inactive |  |  | inhibition [5]: inactive
13 | CCCS(=O)(=O)Nc1cc(-c2cc(-c3cccc(S(C)(=O)=O)c3)cnc2N)ccc1OC | inactive |  | 103 | 
14 | CCCS(=O)(=O)Nc1cc(-c2cc(-c3ccc(S(C)(=O)=O)cc3)cnc2N)ccc1OC | inactive |  | 264 | inhibition [4]: inactive
15 | CCCS(=O)(=O)Nc1cc(-c2cc(-c3ccc(N4CCNCC4)cc3)cnc2N)cc(OC)c1OC |  | 57 |  | 
16 | CCCS(=O)(=O)NCc1cc(-c2cc(-c3ccc(N4CCNCC4)cc3)cnc2N)ccc1OC |  | 145 | 99 | 

Row | Structure (SMILES) | inhibition [1] | IC50 [2] [nM] | IC50 [3] [nM] | other results
17 | CCCS(=O)(=O)N1CCc2ccc(-c3cc(-c4ccc(N5CCNCC5)cc4)cnc3N)cc21 | inactive |  | 185 | 
18 | COc1cc(-c2cc(-c3ccc(N4CCNCC4)cc3)cnc2N)cc(F)c1OC |  | 29 |  | 
19 | COc1cc(NS(C)(=O)=O)cc(-c2cc(-c3ccc(N4CCNCC4)cc3)cnc2N)c1 |  | 5 | 51 | 
20 | CCS(=O)(=O)Nc1cc(OC)cc(-c2cc(-c3ccc(N4CCNCC4)cc3)cnc2C)c1 |  | 86 | 127 | 
21 | CCCS(=O)(=O)Nc1cc(-c2cc(-c3ccc(N4CCNCC4)cc3)cnc2N)ccc1OC |  | 3540 | 32 | 
22 | COc1cc(NS(=O)(=O)c2ccccc2)cc(-c2cc(-c3ccc(N4CCNCC4)cc3)cnc2N)c1 |  | 5 | 23 | 
23 | CCCS(=O)(=O)N1CCOc2ccc(-c3cc(-c4ccc(N5CCNCC5)cc4)cnc3N)cc21 | inactive |  | 78 | 
24 | CCCS(=O)(=O)Nc1cc(OC)cc(-c2cc(-c3ccc(N4CCNCC4)cc3)cnc2C)c1 |  | 108 | 164 | 
25 | CCCS(=O)(=O)Nc1cc(-c2cc(-c3ccc(N4CCNCC4)cc3)cnc2N)cc(F)c1OC |  | 348 | 16 | permeability [6]: 2.9 10^-6 cm/s; CLint [7]: 27 µL/min/mg; t1/2 [8]: 25.6 min; CL/F [9]: 59.7 mL/min/kg; solubility [10]: >= 100 uM; AUC [11]: 2920 ng·h/mL
26 | CCCS(=O)(=O)Nc1cc(-c2cc(-c3ccc(N4CCNCC4)cc3)cnc2N)cc(Cl)c1OC |  | 202 | 21 | 
27 | COc1cc(NS(C)(=O)=O)cc(-c2cc(-c3ccc(N4CCNCC4)cc3)cnc2C)c1 |  | 31 | 296 | 
28 | CCCS(=O)(=O)Nc1cc(-c2cc(-c3ccc(N4CCNCC4)cc3)cnc2N)cc(OC)c1C |  | 355 |  | inhibition [5]: inactive
29 | COc1cc(NS(=O)(=O)C(C)C)cc(-c2cc(-c3ccc(N4CCNCC4)cc3)cnc2C)c1 |  | 239 | 76 | 
30 | COc1cc(NS(=O)(=O)C(C)C)cc(-c2cc(-c3ccc(N4CCNCC4)cc3)cnc2N)c1 |  | 11 | 13 | 
31 | CCCS(=O)(=O)Nc1cc(-c2cc(-c3ccccc3S(C)(=O)=O)cnc2N)ccc1OC | inactive |  |  | inhibition [5]: inactive; inhibition [4]: inactive
32 | CCCS(=O)(=O)Nc1cc(-c2cc(-c3ccc(N4CCNCC4)cc3)cnc2N)cc(OCC)c1OC | inactive |  |  | inhibition [5]: inactive; inhibition [4]: inactive

Reference: ChEMBL document CHEMBL4765350, “Receptor-interacting protein kinase 2 (RIPK2) and nucleotide-binding oligomerization domain (NOD) cell signaling inhibitors based on a 3,5-diphenyl-2-aminopyridine scaffold” (Eur J Med Chem, 2020)
